This is an account of results in ChEMBL document CHEMBL5108087, “Synthesis and biological evaluation of paeoveitol D derivatives as new melatonin receptor agonists with antidepressant activities” (RSC Med Chem, 2022).

pEC50: −log10 of the molar value. Activity calls are given as the source filed them. The rule behind the calls is not given here.

Series [1] concerns Mus musculus. The experiment in a line: Antidepressant activity in kunming mouse assessed as increase in dopamine level in frontal cortex at 160 mg/kg, po measured after 14 days by HPLC-ECD analysis. The series is classed as functional, organism-based. The following applies: time 14.0 day. The procedure, abridged:
(§1)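 Male Kunming mice dosed orally with vehicle or 160 mg kg−1 for 14 days, then killed by cervical dislocation. Brain regions dissected on ice, homogenized in 0.2 M perchloric acid with 0.1 mM EDTA and spun at 4 °C for 20 min. Supernatant analysed by HPLC-ECD at +0.50 V, mobile phase pH 3.0. Amounts given in ng g−1 as mean ± SEM, n = 12.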

Series [2] can be described thus: AUC (0 to infinity) in Kunming mouse at 80 mg/kg, po administered as single dose and measured upto 24 hrs. The series is classed as ADME, organism-based. Also on record: time < 24 hrs, dose 80 mg/kg, route po. To be noted: in vivo.
Series [3] has as its system Mus musculus. The series is described as follows: Antidepressant activity in kunming mouse assessed as decrease in DOPAC level in hypothalamus at 160 mg/kg, po measured after 14 days by HPLC-ECD analysis. The series is classed as functional, organism-based. To be noted: time 14.0 day. The procedure, abridged:
as §1

In series [4] the test system is Mus musculus. The series is described as follows: Antidepressant activity in kunming mouse assessed as decrease in 5-HIAA level in frontal cortex at 160 mg/kg, po measured after 14 days by HPLC-ECD analysis. The series is classed as functional, organism-based. The following applies: time 14.0 day. The procedure, abridged:
as §1

For series [5], the system named is Mus musculus. The series is described as follows: Antidepressant activity in kunming mouse assessed as decrease in 5-HIAA level in thalamus at 160 mg/kg, po measured after 14 days by HPLC-ECD analysis. The series is classed as functional, organism-based. To be noted: time 14.0 day. The procedure, abridged:
as §1

Series [6] is described as follows: Tmax in Kunming mouse at 80 mg/kg, po administered as single dose and measured upto 24 hrs. The series is classed as ADME, organism-based. To be noted: in vivo.
In series [7] the test system is Mus musculus. The experiment in a line: Antidepressant activity in kunming mouse assessed as increase in 5-HT level in hypothalamus at 160 mg/kg, po measured after 14 days by HPLC-ECD analysis. The series is classed as functional, organism-based. To be noted: time 14.0 day. The procedure, abridged: as §1
In series [8] the test system is Mus musculus. The experiment in a line: Antidepressant activity in kunming mouse assessed as decrease in DOPAC level in hippocampus at 160 mg/kg, po measured after 14 days by HPLC-ECD analysis. The following applies: time 14.0 day. The series is classed as functional, organism-based. A digest of the protocol:
as §1

In series [9] the target is T1, Melatonin receptor type 1B (Homo sapiens, UniProt P49286).
T1 sequence (P49286 whole entry): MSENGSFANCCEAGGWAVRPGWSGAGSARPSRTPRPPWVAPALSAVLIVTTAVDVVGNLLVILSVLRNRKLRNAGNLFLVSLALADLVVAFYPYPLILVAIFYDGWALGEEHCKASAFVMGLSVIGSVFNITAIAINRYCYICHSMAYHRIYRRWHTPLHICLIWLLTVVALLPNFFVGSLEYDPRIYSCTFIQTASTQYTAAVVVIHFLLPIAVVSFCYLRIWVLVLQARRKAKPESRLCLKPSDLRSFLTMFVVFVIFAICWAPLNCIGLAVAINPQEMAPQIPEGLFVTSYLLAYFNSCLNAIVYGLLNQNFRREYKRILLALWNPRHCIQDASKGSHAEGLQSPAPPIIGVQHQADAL
The series is described as follows: Agonist activity at human MT2 receptor expressed in HEK293 cells by Fluo-8 based calcium assay. The series is classed as functional, cell-based.

Series [10] is described as follows: Subacute toxicity in Kunming mouse assessed as animal death at 240 mg/kg, po administered for 14 days. The series is classed as organism-based. To be noted: in vivo, 336 h, time 14 day. The procedure, abridged: (§2)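 Subacute oral study following OECD 425. Animals randomised into two groups of six. Vehicle control received 0.5% CMC-Na orally for 14 consecutive days; the treated group received 240 mg kg−1 body weight orally for 14 consecutive days.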

Series [11] can be described thus: Subacute toxicity in Kunming mouse assessed as effect on heart structure at 240 mg/kg, po administered for 14 days. The series is classed as organism-based. To be noted: in vivo, 336 h, time 14 day. A digest of the protocol: as §2
For series [12], the system named is Mus musculus. The experiment in a line: Antidepressant activity in kunming mouse assessed as decrease in 5-HIAA level in hippocampus at 160 mg/kg, po measured after 14 days by HPLC-ECD analysis. The series is classed as functional, organism-based. To be noted: time 14.0 day. The procedure, abridged: as §1
Series [13] relates to Mus musculus. The experiment in a line: Antidepressant activity in Kunming mouse assessed as decrease in immobility time at 80 mg/kg, po and measured after 14 days by forced swim test relative to control. The series is classed as functional. Further details: scale not given: the % may be the effect or the level left. To be noted: time 14 day. The procedure, abridged: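 Male Kunming mice, 15–18 g, given the test compound orally for 14 days. Forced swim then done in a cylinder 25 cm high and 15 cm in diameter, water 10 cm deep at 25 ± 1 °C. Swim lasted 6 min and immobility over the final 4 min was video-scored against the vehicle group.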

Series [14] has as its system Mus musculus. The series is described as follows: Antidepressant activity in kunming mouse assessed as increase in 5-HT level in thalamus at 160 mg/kg, po measured after 14 days by HPLC-ECD analysis. The series is classed as functional, organism-based. The following applies: time 14.0 day. A digest of the protocol:
as §1

Series [15] concerns Mus musculus. The experiment in a line: Antidepressant activity in kunming mouse assessed as decrease in DOPAC level in thalamus at 160 mg/kg, po measured after 14 days by HPLC-ECD analysis. The series is classed as functional, organism-based. The following applies: time 14.0 day. The procedure, abridged: as §1
Series [16] concerns Mus musculus. The series is described as follows: Antidepressant activity in kunming mouse assessed as increase in 5-HT level in frontal cortex at 160 mg/kg, po measured after 14 days by HPLC-ECD analysis. The series is classed as functional, organism-based. The following applies: time 14.0 day. The procedure, abridged:
as §1

Series [17] concerns the target T1, Melatonin receptor type 1B. The series is described as follows: Agonist activity at human MT2 receptor transfected in HEK293T cells co-transfected with tet-inducible luciferase reporter plasmid, pCDNA3.1(+)-CMV-betaArrestin2-tev plasmid and TANGO plasmid assessed as relative luminescence unit incubated for 24 hrs by TANGO-GPCR assay based luminescence plate reader analysis. The series is classed as functional, cell-based. On the technique in general: A reporter such as luciferase makes a cellular process visible.

The test system of series [18] is Mus musculus. The series is described as follows: Antidepressant activity in kunming mouse assessed as decrease in DOPAC level in frontal cortex at 160 mg/kg, po measured after 14 days by HPLC-ECD analysis. To be noted: time 14.0 day. The series is classed as functional, organism-based. The procedure, abridged: as §1
The nature of series [19]: Subacute toxicity in Kunming mouse assessed as effect on liver structure at 240 mg/kg, po administered for 14 days. The series is classed as organism-based. To be noted: in vivo, 336 h, time 14 day. A digest of the protocol: as §2
For series [20], the system named is Mus musculus. The series is described as follows: Antidepressant activity in kunming mouse assessed as increase in dopamine level in hypothalamus at 160 mg/kg, po measured after 14 days by HPLC-ECD analysis. The series is classed as functional, organism-based. The following applies: time 14.0 day. The procedure, abridged: as §1
For series [21], the system named is Mus musculus. The experiment in a line: Antidepressant activity in kunming mouse assessed as increase in 5-HT level in striatum at 160 mg/kg, po measured after 14 days by HPLC-ECD analysis. The series is classed as functional, organism-based. The following applies: time 14.0 day. The procedure, abridged:
as §1

In series [22] the test system is Mus musculus. The experiment in a line: Antidepressant activity in kunming mouse assessed as increase in dopamine level in hippocampus at 160 mg/kg, po measured after 14 days by HPLC-ECD analysis. The series is classed as functional, organism-based. To be noted: time 14.0 day. The procedure, abridged:
as §1

For series [23], the target named is Melatonin receptor type 1A (Homo sapiens, UniProt P48039). The experiment in a line: Agonist activity at human MT1 receptor expressed in HEK293 cells by Fluo-8 based calcium assay. The series is classed as functional, cell-based.
Melatonin receptor type 1A, sequence (P48039 whole entry): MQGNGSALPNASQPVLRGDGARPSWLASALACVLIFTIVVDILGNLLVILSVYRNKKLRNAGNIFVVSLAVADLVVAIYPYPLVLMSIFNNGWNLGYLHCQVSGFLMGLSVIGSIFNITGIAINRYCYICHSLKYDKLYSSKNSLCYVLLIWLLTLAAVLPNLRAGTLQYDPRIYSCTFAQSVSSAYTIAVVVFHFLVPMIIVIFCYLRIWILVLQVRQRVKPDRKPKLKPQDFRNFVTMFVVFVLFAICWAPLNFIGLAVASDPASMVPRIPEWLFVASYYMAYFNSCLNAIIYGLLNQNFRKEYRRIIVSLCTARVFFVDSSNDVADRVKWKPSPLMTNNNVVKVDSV

As usually defined, the AUC is the area under the concentration-time curve, a measure of exposure. The Tmax is the time from dosing to the highest level. Usually pEC50 stands for the negative decadic logarithm of the EC50, by convention in mol/L. For `COc1cc2c(CN3CCN(C)CC3)coc2cc1C`, the outcome in series [1], in series [3], in series [4], in series [5], in series [7] and in [8] was Active. Besides, the result in [12], in [14], in series [15], in series [16], in series [18] and in series [20] was Active. Besides, the outcome in series [21] and in [22] was Active. This compound also came in with an AUC in series [2] of 5620 ng·h/mL. Moreover, the Tmax in series [6] was found to be 4.98 min. Also, the negative logarithm of the EC50 (pEC50) in [9] is 3.59; in series [17] it was 3.52; in series [23], 3.48. Besides, the Activity entry in [10] is reported as “Non-Toxic”; in series [11] it was “Non-Toxic”; in [13], 26%; in series [19] it was “Non-Toxic”.
